Assay [1] addresses T1, Mu-type opioid receptor (Homo sapiens, UniProt P35372). Put plainly: biochemical. The class given is cell-based, CHO.
For assay [2], the target named is T2, Kappa-type opioid receptor (Homo sapiens, UniProt P41145). Put plainly: biochemical. The class given is cell-based, CHO.
In assay [3] the target is T1, Mu-type opioid receptor. Put plainly: Functional activity at human mu opioid receptor expressed in CHO cells by [35S]GTP-gamma-S binding assay. The class given is cell-based. A digest of the protocol:
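Human µ receptor stably expressed in CHO cells; membranes at 7.5 µg protein/tube, incubated 60 min at 30 °C with 12 compound concentrations, 3 µM GDP and […] [35S]GTPγS in pH 7.4 Tris/MgCl2/NaCl/EGTA buffer. […] Antagonist mode used 200 nM DAMGO. At least 3 experiments in triplicate.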
For orientation: Binding of GTPγS marks nucleotide exchange on a G protein.

Assay [4] addresses T2, Kappa-type opioid receptor. Put plainly: Functional activity at human kappa opioid receptor expressed CHO cells by [35S]GTPgammaS binding assay. The class given is cell-based.
The target of assay [5] is T2, Kappa-type opioid receptor. Put plainly: Activity at human kappa opioid receptor expressed in CHO cells by [35S]GTP-gamma-S binding assay. It counts as functional, cell-based.
Assay [6] deals with Delta-type opioid receptor (Homo sapiens, UniProt P41143). Put plainly: Displacement of [3H]naltrindole from human delta opioid receptor expressed in CHO cells. The class given is cell-based. A digest of the protocol: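 Competition binding on membranes of CHO cells stably expressing human δ receptor, using [3H]naltrindole and 12 compound concentrations. Incubated 3 h at 25 °C in 50 mM Tris-HCl, pH 7.5.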
Delta-type opioid receptor, sequence (P41143 whole entry): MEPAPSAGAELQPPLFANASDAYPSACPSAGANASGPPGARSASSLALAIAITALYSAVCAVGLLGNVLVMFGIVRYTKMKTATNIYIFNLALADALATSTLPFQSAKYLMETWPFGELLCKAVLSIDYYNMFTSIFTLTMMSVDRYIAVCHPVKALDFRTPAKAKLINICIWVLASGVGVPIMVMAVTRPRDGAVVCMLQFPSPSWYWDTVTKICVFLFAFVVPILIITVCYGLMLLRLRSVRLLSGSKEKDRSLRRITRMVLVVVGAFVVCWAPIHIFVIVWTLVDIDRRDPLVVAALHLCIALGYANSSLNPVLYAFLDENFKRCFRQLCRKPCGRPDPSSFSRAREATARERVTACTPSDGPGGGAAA

The target in assay [7] is T1, Mu-type opioid receptor. Put plainly: Activity at human mu opioid receptor expressed in CHO cells by [35S]GTP-gamma-S binding assay. It counts as functional, cell-based.
Assay [8] can be described thus: Displacement of [3H]naltrindole from human delta opioid receptor expressed in CHO cells. (In general: In a radioligand displacement assay an active substance lowers the binding of a labelled ligand.)
Assay [9] concerns the target T2, Kappa-type opioid receptor. Put plainly: Activity at human kappa opioid receptor expressed in CHO cells by [35S]GTPgammaS binding assay at 10 uM. The class given is functional, cell-based. Put shortly: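 Membranes from CHO cells stably expressing human κ receptor (15 µg protein/tube), 12 compound concentrations, 60 min at 30 °C in Tris-HCl/MgCl2/NaCl/EGTA buffer pH 7.4 with 3 µM GDP and […] [35S]GTPγS. Filtration count, expressed as % stimulation over basal, giving Emax and EC50. […] At least 3 experiments in triplicate.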

Each structure is given as a SMILES string. Bounds are passed on as bounds.

Experimental findings from ChEMBL document CHEMBL1148605, “Synthesis and preliminary in vitro investigation of bivalent ligands containing homo- and heterodimeric pharmacophores at mu, delta, and kappa opioid receptors” (J Med Chem, 2006) are described below.

In general, Ki refers to the equilibrium dissociation constant of an inhibitor or competing ligand from its target. The low end stands for a stronger hold on the target, the high end for a looser hold on the target. For orientation: EC50 means the concentration giving half of the maximal effect. Read a low EC50 as an effect from little substance. A word on the Emax: it is the size of the effect at its maximum, as opposed to the concentration needed. By IC50 is commonly meant the concentration at which inhibition is half-maximal. A lower IC50 goes with greater potency.

T1 sequence (P35372 whole entry): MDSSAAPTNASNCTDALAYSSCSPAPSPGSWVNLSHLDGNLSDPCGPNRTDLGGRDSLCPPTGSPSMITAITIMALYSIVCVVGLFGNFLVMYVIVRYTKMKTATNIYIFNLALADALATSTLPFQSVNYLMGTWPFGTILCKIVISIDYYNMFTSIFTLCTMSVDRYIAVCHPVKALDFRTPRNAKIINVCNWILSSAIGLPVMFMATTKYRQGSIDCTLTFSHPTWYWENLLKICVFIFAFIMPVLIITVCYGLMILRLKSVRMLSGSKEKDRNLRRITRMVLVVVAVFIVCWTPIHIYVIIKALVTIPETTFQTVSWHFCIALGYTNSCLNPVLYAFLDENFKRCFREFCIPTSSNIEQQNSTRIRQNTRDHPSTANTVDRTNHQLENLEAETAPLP
T2 sequence (P41145 whole entry): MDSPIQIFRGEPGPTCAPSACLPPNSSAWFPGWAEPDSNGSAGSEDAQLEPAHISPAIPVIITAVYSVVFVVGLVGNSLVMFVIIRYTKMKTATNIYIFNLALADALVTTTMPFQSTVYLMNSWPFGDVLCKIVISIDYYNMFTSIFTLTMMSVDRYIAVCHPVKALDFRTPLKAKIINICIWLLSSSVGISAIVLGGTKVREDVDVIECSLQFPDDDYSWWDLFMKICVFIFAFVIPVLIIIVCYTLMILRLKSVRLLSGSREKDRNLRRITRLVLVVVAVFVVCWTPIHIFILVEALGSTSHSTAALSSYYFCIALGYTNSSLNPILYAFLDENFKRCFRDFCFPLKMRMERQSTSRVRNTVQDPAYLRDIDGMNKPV

For `O=C(O)CCCCCCCCC(=O)Oc1ccc2c(c1)[C@@]13CCCCC1[C@@H](C2)N(CC1CCC1)CC3` (some centres not stated), the results for the Ki (at Mu-type opioid receptor [1]; in [2]; in assay [6]) were 0.71 nM, 0.29 nM and 18 nM, respectively. In addition, the Activity result (at Mu-type opioid receptor [3] (filed as agonist); in assay [4] (filed as agonist)) was “Agonist” each time. The EC50 in [5] amounted to 2.8 nM; on Mu-type opioid receptor [7], 3 nM. Further, the results for the Emax (in assay [5]; on Mu-type opioid receptor [7]) were 75% and 110%, respectively.
Regarding `C[C@@H](NC(=O)[C@@H](N)Cc1ccc(O)cc1)C(=O)NCC(=O)N(C)[C@@H](Cc1ccccc1)C(=O)NCCO`, the Activity result at Mu-type opioid receptor [3] (filed as agonist) was “Agonist”.
`O=C(CCCCCCCCC(=O)Oc1ccc2c(c1)[C@@]13CCCCC1[C@@H](C2)N(C[C@@H]1CCCO1)CC3)Oc1ccc2c(c1)[C@@]13CCCCC1[C@@H](C2)N(C[C@@H]1CCCO1)CC3` (some centres not stated): at Mu-type opioid receptor [1], the inhibitory constant (Ki) was 0.67 nM. This molecule also yielded an inhibition constant (Ki) in assay [2] of 1.2 nM. In addition, in [4] (filed as agonist), the Activity entry was “Agonist”. Moreover, in assay [5], the midpoint of the response, the EC50, lay at 8.8 nM and the maximum response (Emax) came to 140%. In [6], this molecule returned a Ki of 8.3 nM. On Mu-type opioid receptor [7], this molecule registered an EC50 of 12 nM, a maximal effect (Emax) of 69%, a concentration for half-maximal inhibition (IC50) of 360 nM and an Imax of 48%.
For `C#CCN1CC[C@]23CCCCC2[C@H]1Cc1ccc(OC(=O)CCCCCCCCC(=O)Oc2ccc4c(c2)[C@@]25CCCCC2[C@@H](C4)N(CC#C)CC5)cc13` (some centres not stated), the Ki stood at 14 nM at Mu-type opioid receptor [1], 10 nM in [2] and 190 nM in assay [6].
For `O=C(CCCCCCCCC(=O)Nc1ccc2c(c1)[C@@]13CCCCC1[C@@H](C2)N(CC1CCC1)CC3)Nc1ccc2c(c1)[C@@]13CCCCC1[C@@H](C2)N(CC1CCC1)CC3` (some centres not stated) the same measures were 5.7 nM, 7.5 nM and 38 nM.
Regarding `O=C(CCCCCCCCC(=O)Oc1ccc2c(c1)[C@]13CCCCC1[C@H](C2)N(CC1CCC1)CC3)Oc1ccc2c(c1)[C@]13CCCCC1[C@H](C2)N(CC1CCC1)CC3` (some centres not stated), the inhibition constant Ki at Mu-type opioid receptor [1] stood at 130 nM; in [2], 130 nM; in [6] it was 700 nM.
For `Nc1ccc2c(c1)[C@@]13CCCC[C@H]1[C@@H](C2)N(CC1CCC1)CC3`, the Ki at Mu-type opioid receptor [1] came to 3.7 nM; in assay [2] it was 1.8 nM.
Regarding `O=C(CCCCCCCCC(=O)Oc1ccc2c(c1)[C@]13CCCCC1[C@H](C2)N(CC1CCC1)CC3)Oc1ccc2c(c1)[C@@]13CCCCC1[C@@H](C2)N(CC1CCC1)CC3` (single isomer, unassigned; (+)), the Ki at Mu-type opioid receptor [1] was 2.2 nM. In [2], this molecule gave a Ki of 1.2 nM. Also, in [4] (filed as agonist), the Activity entry is “Agonist”. In assay [5], the EC50 came to 7.9 nM and the Emax stood at 77%. For the same molecule, affinity in assay [6] was put at a Ki of 23 nM. Besides, at Mu-type opioid receptor [7], the Emax was 28%, the IC50 stood at 460 nM and the Imax turned out to be 71%.
Take `Oc1ccc2c(c1)[C@]13CCCCC1[C@H](C2)N(CC1CCC1)CC3` (single isomer, unassigned; (+)): the Ki is 55 nM in assay [2] and more than 10000 nM in assay [6].
On to `Oc1ccc2c(c1)[C@@]13CCCC[C@H]1[C@@H](C2)N(CC1CCC1)CC3`, for which the Activity entry at Mu-type opioid receptor [3] (filed as partial agonist) is “Partial agonist”; in [4] (filed as agonist), “Agonist”. The molecule further returned an Imax on Mu-type opioid receptor [7] of 50%.
With `Oc1ccc2c(c1)[C@@]13CCCCC1[C@@H](C2)N(C[C@@H]1CCCO1)CC3` (some centres not stated), the Ki at Mu-type opioid receptor [1] was 0.01 nM; in [2], 0.15 nM; in [8], 0.27 nM.
Regarding `CN1CC[C@]23c4c5ccc(OC(=O)CCCCCCCCC(=O)Oc6ccc7c(c6)[C@@]68CCCCC6[C@@H](C7)N(CC6CCC6)CC8)c4O[C@H]2[C@@H](O)C=C[C@H]3[C@H]1C5` (some centres not stated), the Ki at Mu-type opioid receptor [1] came out at 0.22 nM; in assay [2] it was 0.11 nM; in [6], 3.9 nM. In addition, the Activity entry (at Mu-type opioid receptor [3] (filed as agonist); in assay [4] (filed as agonist)) was “Agonist” in each case. For the same molecule, the EC50 in [5] was determined as 2.3 nM; on Mu-type opioid receptor [7], 2.5 nM. Moreover, the results for the Emax (in assay [5]; on Mu-type opioid receptor [7]) were 150% and 110%, respectively.
On to `C#CCN1CC[C@]23CCCC[C@H]2[C@H]1Cc1ccc(O)cc13`, for which the Ki on Mu-type opioid receptor [1] stood at 0.003 nM; in assay [2] it was 0.003 nM; in assay [8], 0.62 nM.
With `O=C(CCCCCCCCC(=O)Oc1ccc2c(c1)[C@@]13CCCCC1[C@@H](C2)N(CC1CCC1)CC3)Nc1ccc2c(c1)[C@@]13CCCCC1[C@@H](C2)N(CC1CCC1)CC3` (some centres not stated), the Ki worked out at 0.65 nM on Mu-type opioid receptor [1], 0.38 nM in [2] and 12 nM in assay [6]. The Activity result (at Mu-type opioid receptor [3] (filed as partial agonist); in assay [4] (filed as partial agonist)) was “Partial agonist” in each case. Moreover, the EC50 in assay [5] was determined as 8.8 nM; on Mu-type opioid receptor [7] it was 4.4 nM. For the same molecule, the Emax in [5] was 55%; at Mu-type opioid receptor [7], 56%. The Imax came out at 65 µM in [9] and 61% on Mu-type opioid receptor [7]. In addition, on Mu-type opioid receptor [7], the half-inhibitory concentration (IC50) was found to be 150 nM.
Turning to `O=C(CCCCCCCCC(=O)Oc1ccc2c(c1)[C@@]13CCCCC1[C@@H](C2)N(CC1CCC1)CC3)Oc1ccccc1` (some centres not stated), the Ki was 0.44 nM at Mu-type opioid receptor [1], 0.3 nM in assay [2] and 11 nM in [6]. In addition, the Activity result (on Mu-type opioid receptor [3] (filed as agonist); in [4] (filed as agonist)) was “Agonist” in each case. The EC50 in [5] worked out at 3.8 nM; on Mu-type opioid receptor [7] it was 5.1 nM. The Emax in assay [5] came to 170%; at Mu-type opioid receptor [7] it was 93%.
In the case of `O=C(/C=C/C(=O)Nc1ccc2c(c1)[C@@]13CCCCC1[C@@H](C2)N(CC1CCC1)CC3)Nc1ccc2c(c1)[C@@]13CCCCC1[C@@H](C2)N(CC1CCC1)CC3` (some centres not stated), the values for the Ki (on Mu-type opioid receptor [1]; in assay [2]; in [6]) were 13 nM, 7.3 nM and 160 nM, respectively.
As to `Oc1ccc2c(c1)[C@]13CCCCC1[C@H](C2)N(CC1CC1)CC3` (single isomer, unassigned; (+)), the affinity in assay [6] corresponds to a Ki of 13 nM.
Consider `O=C(CCCCCCCCC(=O)Oc1ccc2c(c1)[C@@]13CCCCC1[C@@H](C2)N(CC1CC1)CC3)Oc1ccc2c(c1)[C@@]13CCCCC1[C@@H](C2)N(CC1CCC1)CC3` (single isomer, unassigned; (-)), for which the Ki was determined as 0.34 nM at Mu-type opioid receptor [1], 0.23 nM in [2] and 4.4 nM in assay [6]. Moreover, the Activity entry was “Partial agonist” on Mu-type opioid receptor [3] (filed as partial agonist) and “Agonist” in assay [4] (filed as agonist). Besides, the EC50 came out at 2.5 nM in assay [5] and 2.9 nM on Mu-type opioid receptor [7]. Further, the results for the Emax (in assay [5]; on Mu-type opioid receptor [7]) were 110% and 41%, respectively. The IC50 at Mu-type opioid receptor [7] stood at 96 nM. Moreover, the Imax on Mu-type opioid receptor [7] was 64%.
Consider `O=C(/C=C/C(=O)Oc1ccc2c(c1)[C@@]13CCCC[C@H]1[C@@H](C2)N(CC1CCC1)CC3)Oc1ccc2c(c1)[C@@]13CCCC[C@H]1[C@@H](C2)N(CC1CCC1)CC3`, for which the Ki in assay [2] is 0.08 nM.
Turning to `O=C(CCC(=O)Nc1ccc2c(c1)[C@@]13CCCCC1[C@@H](C2)N(CC1CCC1)CC3)Nc1ccc2c(c1)[C@@]13CCCCC1[C@@H](C2)N(CC1CCC1)CC3` (some centres not stated), the results for the Ki (at Mu-type opioid receptor [1]; in assay [2]) were 3.3 nM and 3.8 nM, respectively.
As for `O=C(CCC(=O)Oc1ccc2c(c1)[C@@]13CCCCC1[C@@H](C2)N(CC1CCC1)CC3)Oc1ccc2c(c1)[C@@]13CCCCC1[C@@H](C2)N(CC1CCC1)CC3` (some centres not stated), the results for the inhibitory constant (Ki) (at Mu-type opioid receptor [1]; in assay [2]; in assay [6]) were 0.16 nM, 0.076 nM and 9.4 nM, respectively.
With `O=C(/C=C/C=C/C(=O)Oc1ccc2c(c1)[C@@]13CCCCC1[C@@H](C2)N(CC1CCC1)CC3)Oc1ccc2c(c1)[C@@]13CCCCC1[C@@H](C2)N(CC1CCC1)CC3` (some centres not stated), the results for the Ki (on Mu-type opioid receptor [1]; in assay [2]; in assay [6]) were 2.8 nM, 0.62 nM and 28 nM, respectively. The Activity result (at Mu-type opioid receptor [3] (filed as agonist); in [4] (filed as agonist)) was “Agonist” in each case. Besides, the EC50 in assay [5] stood at 17 nM; at Mu-type opioid receptor [7], 19 nM. Also, the values for the Emax (in assay [5]; at Mu-type opioid receptor [7]) were 91% and 96%, respectively.
As for `Oc1ccc2c(c1)[C@@]13CCCC[C@H]1[C@@H](C2)N(CC1CC1)CC3`, the Activity entry on Mu-type opioid receptor [3] (filed as partial agonist) is “Partial agonist”.
